ChEMBL document CHEMBL2029200, “Discovery of a novel melanin concentrating hormone receptor 1 (MCHR1) antagonist with reduced hERG inhibition” (Bioorg Med Chem Lett, 2012)
Calls of active or inactive are those of the source. The calls are words filed in the database; no cut-off is given here.

What was measured:
[1] = test system: Mus musculus; assay: Antiobesity activity in high fat diet-fed C57BL/6 mouse assessed as reduction in body weight at 3 mg/kg, po daily measured up to day 137 relative to control; assay type: functional, organism-based; set-up: dose 3 mg/kg
[2] = target: T1, Voltage-gated inwardly rectifying potassium channel KCNH2 (Homo sapiens, UniProt Q12809); assay: Inhibition of human Erg expressed in HEK293 cells assessed as rubidium efflux after 4 hrs by atomic absorbance spectrometric analysis
T1 sequence (Q12809 whole entry): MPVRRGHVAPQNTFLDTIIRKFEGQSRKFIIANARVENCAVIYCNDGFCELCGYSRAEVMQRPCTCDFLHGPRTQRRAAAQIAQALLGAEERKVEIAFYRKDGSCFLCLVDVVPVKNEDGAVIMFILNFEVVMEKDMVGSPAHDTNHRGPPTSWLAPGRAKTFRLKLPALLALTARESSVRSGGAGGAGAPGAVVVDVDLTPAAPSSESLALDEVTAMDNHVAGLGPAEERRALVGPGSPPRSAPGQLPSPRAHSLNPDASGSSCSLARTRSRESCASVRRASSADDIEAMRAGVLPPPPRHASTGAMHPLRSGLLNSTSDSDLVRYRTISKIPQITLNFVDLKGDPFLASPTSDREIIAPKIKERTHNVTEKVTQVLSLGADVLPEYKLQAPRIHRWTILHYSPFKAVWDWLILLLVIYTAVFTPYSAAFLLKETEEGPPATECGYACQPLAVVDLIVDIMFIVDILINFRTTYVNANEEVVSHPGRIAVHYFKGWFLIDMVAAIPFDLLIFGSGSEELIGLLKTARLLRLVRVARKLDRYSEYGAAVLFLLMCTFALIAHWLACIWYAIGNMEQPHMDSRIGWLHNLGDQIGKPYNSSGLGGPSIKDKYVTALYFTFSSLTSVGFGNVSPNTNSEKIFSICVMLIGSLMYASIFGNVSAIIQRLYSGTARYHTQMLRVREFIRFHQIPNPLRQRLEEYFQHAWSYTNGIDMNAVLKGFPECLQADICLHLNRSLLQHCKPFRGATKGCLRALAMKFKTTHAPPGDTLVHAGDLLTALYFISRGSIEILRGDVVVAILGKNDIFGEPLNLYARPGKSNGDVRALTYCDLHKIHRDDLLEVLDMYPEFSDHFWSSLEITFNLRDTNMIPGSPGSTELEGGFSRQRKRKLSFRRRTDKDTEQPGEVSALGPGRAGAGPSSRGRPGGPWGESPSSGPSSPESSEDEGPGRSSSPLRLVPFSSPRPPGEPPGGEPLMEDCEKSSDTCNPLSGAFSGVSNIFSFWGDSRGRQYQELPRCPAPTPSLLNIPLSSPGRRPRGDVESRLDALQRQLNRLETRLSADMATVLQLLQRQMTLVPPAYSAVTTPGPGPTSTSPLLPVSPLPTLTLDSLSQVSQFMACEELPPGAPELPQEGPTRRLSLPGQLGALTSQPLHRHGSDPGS

[3] = target: T1, Voltage-gated inwardly rectifying potassium channel KCNH2; assay: Binding affinity to human Erg
[4] = test system: Mus musculus; assay: Antiobesity activity in high fat diet-fed C57BL/6 mouse assessed as reduction in body weight at 10 mg/kg, po daily measured up to day 137 relative to control; assay type: functional, organism-based; set-up: dose 10 mg/kg
In short: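 Male/female unspecified C57BL/6 mice weaned at 4–5 weeks and kept on high-fat diet for over 24 weeks before dosing. Body weight followed for 137 days against vehicle.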

[5] = test system: Mus musculus; assay: Antiobesity activity in high fat diet-fed C57BL/6 mouse assessed as reduction in food intake at 3 to 10 mg/kg, po daily measured up to day 137 relative to control; assay type: functional, organism-based
[6] = test system: Mus musculus; assay: Antiobesity activity in high fat diet-fed MCHR1-knockout C57BL/6 mouse assessed as reduction in body weight at 100 mg/kg, po daily measured for 34 weeks relative to control; assay type: functional, organism-based; set-up: dose 100 mg/kg
In short: (§1)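 Wild-type and MCHR1-knockout female C57BL/6 mice given compound mixed into a 60% kCal fat high-fat diet. Body weight gain at study end compared with vehicle.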

[7] = target: T2, Melanin-concentrating hormone receptor 1 (Homo sapiens, UniProt Q99705); assay: Displacement of [125I]-MCH from MCHR1 after 2 hrs by scintillation counting
T2 sequence (Q99705 whole entry): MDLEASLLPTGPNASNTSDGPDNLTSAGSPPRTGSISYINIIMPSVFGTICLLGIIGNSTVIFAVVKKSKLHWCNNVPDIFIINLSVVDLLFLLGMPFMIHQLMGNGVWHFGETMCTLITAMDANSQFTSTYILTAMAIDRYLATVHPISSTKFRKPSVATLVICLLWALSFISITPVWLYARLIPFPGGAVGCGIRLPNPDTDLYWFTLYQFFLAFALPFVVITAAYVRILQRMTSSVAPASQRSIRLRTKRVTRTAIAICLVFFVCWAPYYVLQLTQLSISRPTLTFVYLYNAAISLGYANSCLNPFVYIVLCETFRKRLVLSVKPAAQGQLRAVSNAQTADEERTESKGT
In short: (§2)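 Competition binding on MCHR1 membrane preparation with 125I-MCH tracer. Compound diluted in 50 mM Tris pH 7.4, 10 mM MgCl2, 2.5 mM EDTA, 0.2% BSA. Incubation 2 h at 37 °C with shaking. Bound and free ligand separated by vacuum filtration through BSA-pretreated filter plates. Filters washed 4 times in Hepes/NaCl/BSA buffer, then counted by scintillation.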

[8] = target: Melanin-concentrating hormone receptor 1 (Mus musculus, UniProt Q8JZL2); assay: Antagonist activity at mouse MCHR1 assessed inhibition of MCH-mediated intracellular Ca2+ calcium mobilization; assay type: functional, cell-based
Chain of Melanin-concentrating hormone receptor 1 (Mus musculus, UniProt Q8JZL2) (Q8JZL2 whole entry): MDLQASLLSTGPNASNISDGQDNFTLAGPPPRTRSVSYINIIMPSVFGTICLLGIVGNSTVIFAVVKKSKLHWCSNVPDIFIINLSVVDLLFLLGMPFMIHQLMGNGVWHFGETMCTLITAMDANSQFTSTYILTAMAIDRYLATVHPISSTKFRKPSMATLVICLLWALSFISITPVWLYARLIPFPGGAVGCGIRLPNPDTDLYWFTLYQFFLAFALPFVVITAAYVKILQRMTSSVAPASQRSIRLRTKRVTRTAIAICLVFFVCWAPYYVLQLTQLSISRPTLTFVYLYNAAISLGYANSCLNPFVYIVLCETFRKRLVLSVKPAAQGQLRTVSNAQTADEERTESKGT
In short: (§3)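 MCH-evoked intracellular Ca2+ mobilization read by aequorin luminescence in cells. Antagonism measured as blockade of the MCH response.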

[9] = Mean residence time in mouse at 3 mg/kg, po; assay type: ADME, organism-based; set-up: dose 3 mg/kg, route oral; conditions: in vivo
In short: (§4)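 Pharmacokinetics determined after IV dosing at 0.5 mg/kg and oral dosing at 3 mg/kg.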

[10] = target: Sodium-dependent serotonin transporter (Homo sapiens, UniProt P31645); assay: Binding affinity to serotonin transporter
Chain of Sodium-dependent serotonin transporter (P31645 whole entry): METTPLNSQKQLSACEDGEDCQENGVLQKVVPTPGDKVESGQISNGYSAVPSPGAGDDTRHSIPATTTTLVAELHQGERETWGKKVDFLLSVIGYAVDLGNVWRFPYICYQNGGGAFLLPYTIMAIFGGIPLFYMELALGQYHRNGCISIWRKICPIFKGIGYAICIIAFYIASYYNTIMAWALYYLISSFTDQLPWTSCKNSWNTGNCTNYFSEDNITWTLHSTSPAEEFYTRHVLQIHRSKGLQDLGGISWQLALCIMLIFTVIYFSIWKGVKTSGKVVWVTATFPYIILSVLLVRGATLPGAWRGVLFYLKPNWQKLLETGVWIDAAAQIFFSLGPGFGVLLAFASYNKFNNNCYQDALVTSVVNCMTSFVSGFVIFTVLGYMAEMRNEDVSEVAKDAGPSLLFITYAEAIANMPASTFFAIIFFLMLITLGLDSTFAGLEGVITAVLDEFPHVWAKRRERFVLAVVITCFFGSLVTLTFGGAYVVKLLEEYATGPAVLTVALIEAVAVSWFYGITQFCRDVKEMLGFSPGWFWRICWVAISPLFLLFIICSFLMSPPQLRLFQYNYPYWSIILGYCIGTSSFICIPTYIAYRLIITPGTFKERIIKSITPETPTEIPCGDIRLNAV

[11] = Cmax in dog at 300 mg/kg, po; assay type: ADME, organism-based, Canis lupus familiaris; set-up: dose 300 mg/kg, route oral; conditions: in vivo
In short: (§5)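 Dogs dosed orally at 300 mg/kg in a 4 h study. QTc monitored throughout; plasma Cmax determined.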

[12] = target: Melanin-concentrating hormone receptor 1 (Macaca mulatta, UniProt Q8MJ89); assay: Antagonist activity at rhesus monkey MCHR1 assessed inhibition of MCH-mediated intracellular Ca2+ calcium mobilization; assay type: functional, cell-based; in short: as §3
Chain of Melanin-concentrating hormone receptor 1 (Macaca mulatta, UniProt Q8MJ89) (Q8MJ89 whole entry): as the sequence (Q99705 whole entry) above, with A14T, T33S, I36V, T60M counted along it

[13] = test system: Canis familiaris; assay: Cardiotoxicity in dog assessed as QT prolongation at 100 mg/kg, po BID for 28 days; assay type: toxicity, organism-based, Canis lupus familiaris; set-up: dose 100 mg/kg, route oral; conditions: in vivo, 672 h
[14] = Oral bioavailability in mouse at 3 mg/kg; assay type: ADME, organism-based; conditions: in vivo; in short: as §4
[15] = target: Muscarinic acetylcholine receptor M2 (Homo sapiens, UniProt P08172); assay: Binding affinity to muscarinic M2 receptor
[16] = Oral bioavailability in rat at 3 mg/kg; assay type: ADME, organism-based; conditions: in vivo; in short: as §4
[17] = test system: Cynomolgus monkey; assay: Cardiotoxicity in cynomolgus monkey assessed as QT prolongation at 30 mg/kg, po; assay type: toxicity, organism-based, Macaca fascicularis; set-up: dose 30 mg/kg, route oral; conditions: in vivo
In short: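 Cynomolgus monkeys (n = 3) given a single 30 mg/kg oral dose; QTc monitored.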

[18] = target: Sodium-dependent noradrenaline transporter (Homo sapiens, UniProt P23975); assay: Binding affinity to norepinephrine transporter
Chain of Sodium-dependent noradrenaline transporter (P23975 whole entry): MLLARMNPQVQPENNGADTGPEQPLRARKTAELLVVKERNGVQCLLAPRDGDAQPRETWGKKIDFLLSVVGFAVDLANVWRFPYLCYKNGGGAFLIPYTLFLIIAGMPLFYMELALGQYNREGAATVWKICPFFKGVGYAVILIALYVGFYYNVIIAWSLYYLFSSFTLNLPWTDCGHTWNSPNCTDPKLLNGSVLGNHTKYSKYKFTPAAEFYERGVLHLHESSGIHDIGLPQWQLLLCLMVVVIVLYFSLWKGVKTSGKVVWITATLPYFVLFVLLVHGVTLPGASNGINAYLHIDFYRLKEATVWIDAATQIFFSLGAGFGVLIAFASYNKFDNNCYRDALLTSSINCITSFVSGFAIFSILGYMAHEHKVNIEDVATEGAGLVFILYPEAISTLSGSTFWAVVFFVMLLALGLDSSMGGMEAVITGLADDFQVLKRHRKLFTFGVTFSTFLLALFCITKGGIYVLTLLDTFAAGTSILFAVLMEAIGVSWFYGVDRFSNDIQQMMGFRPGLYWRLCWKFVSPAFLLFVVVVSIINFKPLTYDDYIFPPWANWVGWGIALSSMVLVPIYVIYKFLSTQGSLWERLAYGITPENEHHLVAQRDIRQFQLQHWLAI

[19] = Mean residence time in rat at 3 mg/kg, po; assay type: ADME, organism-based; set-up: dose 3 mg/kg, route oral; conditions: in vivo; in short: as §4
[20] = target: T3, 5-hydroxytryptamine receptor 2C (Homo sapiens, UniProt P28335); assay: Binding affinity to serotonin 5HT2C receptor
T3 sequence (P28335 whole entry): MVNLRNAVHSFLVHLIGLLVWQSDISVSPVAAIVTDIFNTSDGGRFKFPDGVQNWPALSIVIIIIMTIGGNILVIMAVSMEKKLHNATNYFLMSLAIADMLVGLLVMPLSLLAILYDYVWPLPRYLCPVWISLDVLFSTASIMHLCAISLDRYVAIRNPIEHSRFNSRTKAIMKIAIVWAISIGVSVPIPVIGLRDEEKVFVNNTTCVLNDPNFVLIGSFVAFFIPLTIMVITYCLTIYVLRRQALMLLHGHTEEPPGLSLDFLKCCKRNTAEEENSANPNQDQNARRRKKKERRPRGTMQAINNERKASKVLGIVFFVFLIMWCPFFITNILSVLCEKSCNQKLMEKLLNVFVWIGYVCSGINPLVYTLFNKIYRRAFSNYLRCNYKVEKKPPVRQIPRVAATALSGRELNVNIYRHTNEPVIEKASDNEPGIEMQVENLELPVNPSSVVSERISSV

[21] = target: Mu-type opioid receptor (Homo sapiens, UniProt P35372); assay: Binding affinity to opioid mu receptor
[22] = Mean residence time in cynomolgus monkey at 3 mg/kg, po; assay type: ADME, organism-based, Macaca fascicularis; set-up: dose 3 mg/kg, route oral; conditions: in vivo; in short: as §4
[23] = Plasma concentration in iv dosed rhesus monkey after 45 mins; assay type: ADME, organism-based, Macaca mulatta
In short: (§6)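 Anesthetized rhesus monkeys received an IV bolus followed by a 45 min IV infusion. QTc recorded throughout.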

[24] = test system: Rhesus monkey; assay: Cardiotoxicity in rhesus monkey assessed as QT prolongation administered as bolus dose; assay type: toxicity, organism-based, Macaca mulatta; conditions: in vivo; in short: as §6
[25] = target: Melanin-concentrating hormone receptor 1 (Rattus norvegicus, UniProt P97639); assay: Antagonist activity at rat MCHR1 assessed inhibition of MCH-mediated intracellular Ca2+ calcium mobilization; assay type: functional, cell-based; in short: as §3
Chain of Melanin-concentrating hormone receptor 1 (Rattus norvegicus, UniProt P97639) (P97639 whole entry): as the sequence (Q8JZL2 whole entry) above, with A5T, F24L, A27P, P29S, R34G, A138T counted along it

[26] = target: 5-hydroxytryptamine receptor 2A (Homo sapiens, UniProt P28223); assay: Binding affinity to serotonin 5HT2A receptor
Chain of 5-hydroxytryptamine receptor 2A (P28223 whole entry): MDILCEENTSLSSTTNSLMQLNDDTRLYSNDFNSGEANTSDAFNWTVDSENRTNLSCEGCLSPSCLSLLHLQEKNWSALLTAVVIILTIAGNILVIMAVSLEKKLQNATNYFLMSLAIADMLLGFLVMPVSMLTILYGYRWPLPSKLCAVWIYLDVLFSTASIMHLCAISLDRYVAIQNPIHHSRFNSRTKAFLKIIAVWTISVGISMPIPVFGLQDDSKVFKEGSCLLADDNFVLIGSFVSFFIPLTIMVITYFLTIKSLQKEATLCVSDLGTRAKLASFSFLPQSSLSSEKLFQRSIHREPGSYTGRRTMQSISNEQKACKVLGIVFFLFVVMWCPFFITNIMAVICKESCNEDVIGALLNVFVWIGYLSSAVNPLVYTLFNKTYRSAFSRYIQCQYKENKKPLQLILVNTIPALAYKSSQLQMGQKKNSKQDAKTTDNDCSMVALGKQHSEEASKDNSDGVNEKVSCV

[27] = Ratio of drug uptake in brain to plasma of rat at 10 mg/kg, po; assay type: ADME, organism-based; set-up: dose 10 mg/kg, route oral; conditions: brain and plasma, read-out: BPR
[28] = test system: Canis familiaris; assay: Cardiotoxicity in dog assessed as QT prolongation at 300 mg/kg, po; assay type: toxicity, organism-based, Canis lupus familiaris; set-up: dose 300 mg/kg, route oral; conditions: in vivo; in short: as §5
[29] = Volume of distribution at steady state in rat at 0.5 mg/kg, iv; assay type: ADME, organism-based; set-up: dose 0.5 mg/kg, route intravenous; conditions: in vivo, read-out: Vdss; in short: as §4
[30] = target: 5-hydroxytryptamine receptor 1A (Homo sapiens, UniProt P08908); assay: Binding affinity to serotonin 5HT1A receptor
[31] = target: T2, Melanin-concentrating hormone receptor 1; assay: Binding affinity to human MCHR1; in short: as §2
[32] = Clearance in beagle dog at 0.5 mg/kg, iv; assay type: ADME, organism-based, Canis lupus familiaris; set-up: dose 0.5 mg/kg, route intravenous; conditions: in vivo; in short: as §4
[33] = Oral bioavailability in cynomolgus monkey at 3 mg/kg; assay type: ADME, organism-based, Macaca fascicularis; conditions: in vivo; in short: as §4
[34] = Clearance in cynomolgus monkey at 0.5 mg/kg, iv; assay type: ADME, organism-based, Macaca fascicularis; set-up: dose 0.5 mg/kg, route intravenous; conditions: in vivo; in short: as §4
[35] = Volume of distribution at steady state in cynomolgus monkey at 0.5 mg/kg, iv; assay type: ADME, organism-based, Macaca fascicularis; set-up: dose 0.5 mg/kg, route intravenous; conditions: in vivo, read-out: Vdss; in short: as §4
[36] = target: D(2) dopamine receptor (Homo sapiens, UniProt P14416); assay: Binding affinity to dopamine D2 receptor
Chain of D(2) dopamine receptor (P14416 whole entry): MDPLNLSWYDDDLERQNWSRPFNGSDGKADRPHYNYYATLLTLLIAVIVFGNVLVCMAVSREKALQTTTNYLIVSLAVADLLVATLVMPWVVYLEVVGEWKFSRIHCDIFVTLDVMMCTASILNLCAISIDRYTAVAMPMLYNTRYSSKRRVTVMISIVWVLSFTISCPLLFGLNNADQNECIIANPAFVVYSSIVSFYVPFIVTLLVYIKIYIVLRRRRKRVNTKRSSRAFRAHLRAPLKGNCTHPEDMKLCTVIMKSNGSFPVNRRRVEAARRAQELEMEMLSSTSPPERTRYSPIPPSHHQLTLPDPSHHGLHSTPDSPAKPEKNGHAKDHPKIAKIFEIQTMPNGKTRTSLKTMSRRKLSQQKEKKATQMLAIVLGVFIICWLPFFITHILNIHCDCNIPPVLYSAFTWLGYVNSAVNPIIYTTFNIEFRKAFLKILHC

[37] = Ratio of drug uptake in blood to plasma of rat at 10 mg/kg, po; assay type: ADME, organism-based; set-up: dose 10 mg/kg, route oral; conditions: blood and plasma
In short: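 Single 10 mg/kg oral dose. Drug concentration in whole blood was divided by the plasma concentration to give the [blood]/[plasma] ratio. Brain/plasma and CSF/plasma ratios were obtained after the same dose.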

[38] = Clearance in mouse at 0.5 mg/kg, iv; assay type: ADME, organism-based; set-up: dose 0.5 mg/kg, route intravenous; conditions: in vivo; in short: as §4
[39] = Oral bioavailability in beagle dog at 3 mg/kg; assay type: ADME, organism-based, Canis lupus familiaris; conditions: in vivo; in short: as §4
[40] = Clearance in rat at 0.5 mg/kg, iv; assay type: ADME, organism-based; set-up: dose 0.5 mg/kg, route intravenous; conditions: in vivo; in short: as §4
[41] = Volume of distribution at steady state in mouse at 0.5 mg/kg, iv; assay type: ADME, organism-based; set-up: dose 0.5 mg/kg, route intravenous; conditions: in vivo, read-out: Vdss; in short: as §4
[42] = target: Alpha-2C adrenergic receptor (Homo sapiens, UniProt P18825); assay: Binding affinity to adrenergic alpha2C receptor
[43] = target: Alpha-2A adrenergic receptor (Homo sapiens, UniProt P08913); assay: Binding affinity to adrenergic alpha2A receptor
[44] = target: T2, Melanin-concentrating hormone receptor 1; assay: Antagonist activity at human MCHR1 assessed inhibition of MCH-mediated intracellular Ca2+ calcium mobilization by aequorin assay; assay type: functional, cell-based; in short: as §3
[45] = target: Melanin-concentrating hormone receptor 2 (Homo sapiens, UniProt Q969V1); assay: Antagonist activity at human MCHR2 assessed inhibition of MCH-mediated intracellular Ca2+ calcium mobilization; assay type: functional, cell-based; in short: as §3
[46] = Volume of distribution at steady state in beagle dog at 0.5 mg/kg, iv; assay type: ADME, organism-based, Canis lupus familiaris; set-up: dose 0.5 mg/kg, route intravenous; conditions: in vivo, read-out: Vdss; in short: as §4
[47] = target: Muscarinic acetylcholine receptor M3 (Homo sapiens, UniProt P20309); assay: Binding affinity to muscarinic M3 receptor
[48] = target: T3, 5-hydroxytryptamine receptor 2C; assay: Antagonist activity at serotonin 5HT2C receptor assessed as blockage of intracellular calcium mobilization; assay type: functional, cell-based
[49] = target: D(1A) dopamine receptor (Homo sapiens, UniProt P21728); assay: Binding affinity to dopamine D1 receptor
Chain of D(1A) dopamine receptor (P21728 whole entry): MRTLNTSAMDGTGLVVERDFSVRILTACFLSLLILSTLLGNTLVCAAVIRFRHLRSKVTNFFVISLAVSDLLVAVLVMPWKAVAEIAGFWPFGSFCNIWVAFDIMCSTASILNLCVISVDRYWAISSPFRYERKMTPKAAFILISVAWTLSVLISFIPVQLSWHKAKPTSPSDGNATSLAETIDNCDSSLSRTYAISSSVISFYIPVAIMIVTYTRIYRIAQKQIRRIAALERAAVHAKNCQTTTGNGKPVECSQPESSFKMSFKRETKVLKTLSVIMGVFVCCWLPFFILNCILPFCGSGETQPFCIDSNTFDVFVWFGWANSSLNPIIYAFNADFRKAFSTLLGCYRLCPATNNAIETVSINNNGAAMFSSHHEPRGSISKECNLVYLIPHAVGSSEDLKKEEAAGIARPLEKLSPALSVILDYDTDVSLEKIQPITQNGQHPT

[50] = Ratio of drug uptake in CSF to plasma of rat at 10 mg/kg, po; assay type: ADME, organism-based; set-up: dose 10 mg/kg, route oral; conditions: CSF and plasma
[51] = Mean residence time in beagle dog at 3 mg/kg, po; assay type: ADME, organism-based, Canis lupus familiaris; set-up: dose 3 mg/kg, route oral; conditions: in vivo; in short: as §4
[52] = test system: Mus musculus; assay: Antiobesity activity in high fat diet-fed C57BL/6 mouse expressing wild type MCHR1 gene assessed as reduction in body weight at 100 mg/kg, po daily measured for 34 weeks relative to control; assay type: functional; set-up: scale not given: the % may be the effect or the level left; in short: as §1

CC(C)CC(N(C)C)C1(c2ccc(Cl)cc2)CCC1 (stereo not drawn)
Activity [1]: Active

C[C@H]1c2c([nH]c3ccc(C(F)(F)F)cc23)C[C@H]2CCN(CCCC3CCOCC3)C[C@@H]21
IC50 [2]: 0.03 µM

N=C(c1ccc(C(=O)Nc2ccc(Cl)cc2C(=O)Nc2ccc(Cl)cn2)cc1)N1CCCC(C(=O)O)C1 (stereo not drawn)
Ki [3]: > 10 µM

C[C@H]1c2c([nH]c3ccc(C(F)(F)F)cc23)C[C@H]2CCN(CCC3(C(=O)O)CCCCC3)C[C@@H]21 [listing 1 of 2 here]
Activity [4]: Active | Activity [5]: Active | Activity [6]: inactive | Activity [1]: Active

C[C@H]1c2c([nH]c3ccc(C(F)(F)F)cc23)C[C@H]2CCN(CCC3(C(=O)O)CCOCC3)C[C@@H]21
IC50 [7]: 0.009 µM | IC50 [2]: > 5 µM

C[C@H]1c2c([nH]c3ccc(C(F)(F)F)cc23)C[C@H]2CCN(CCCC3(C(=O)O)CCOCC3)C[C@@H]21
IC50 [7]: 0.04 µM | IC50 [2]: 0.3 µM

C[C@H]1c2c([nH]c3ccc(C(F)(F)F)cc23)C[C@H]2CCN(CCC3(C(=O)O)CCCCC3)C[C@@H]21 [listing 2 of 2 here]
IC50 [8]: 0.0006 µM | MRT [9]: 5.8 h | Ki [10]: > 2 µM | Cmax [11]: 33 µM | IC50 [12]: 0.0008 µM | Activity [13]: Non-toxic | bioavailability [14]: 79% | Ki [15]: > 2 µM | bioavailability [16]: 70% | Activity [17]: Non-toxic | Ki [18]: > 2 µM | MRT [19]: 7.9 h | Ki [20]: 1.12 µM | Ki [21]: > 2 µM | MRT [22]: 11 h | concentration at 0.75 h [23]: 6.5 µM | Activity [24]: Non-toxic | IC50 [25]: 0.0008 µM | Ki [26]: > 2 µM | Kp [27]: 0.4 | Activity [28]: Non-toxic | Vd [29]: 3.8 L/kg | Ki [30]: > 2 µM | Ki [31]: 0.0006 µM | clearance [32]: 8.83 mL/min/kg | bioavailability [33]: 29% | clearance [34]: 3.67 mL/min/kg | Vd [35]: 2.3 L/kg | Ki [36]: 3.16 µM | blood plasma ratio [37]: 0.79 | clearance [38]: 10.7 mL/min/kg | bioavailability [39]: 40% | clearance [40]: 9.17 mL/min/kg | Vd [41]: 3.6 L/kg | Ki [42]: > 2 µM | Ki [43]: > 2 µM | IC50 [44]: 0.0012 µM | IC50 [45]: > 10 µM | Vd [46]: 2.2 L/kg | Ki [47]: > 2 µM | IC50 [7]: 0.0006 µM | IC50 [48]: 1.14 µM | Ki [49]: > 2 µM | Kp [50]: 0.21 | MRT [51]: 4.2 h | IC50 [2]: > 5 µM

C[C@H]1c2c([nH]c3ccc(C(F)(F)F)cc23)C[C@H]2CCN(CCC3(C(=O)O)CCCCC3)C[C@@H]21.Cl
Activity [52]: 33%
